Only some compounds are listed: those with a hit (about 4.3% of all), similar ones and a draw of the others.
OX1R antag-1 = antagonists of human orexin 1 receptor (OX1R). AID 485270. O43613. inhibition, % at 6.6 µM. 330,000 compounds, 1.8% hits. OX1R-expressing cells, FRET antagonist read-out; in the data active = inhibition mostly above about 38%, no sharp cut-off; inactive = mostly below about 40%;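 note: 0% = agonist challenge alone and 100% = reference antagonist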
Target sequence (O43613 whole entry, looked up): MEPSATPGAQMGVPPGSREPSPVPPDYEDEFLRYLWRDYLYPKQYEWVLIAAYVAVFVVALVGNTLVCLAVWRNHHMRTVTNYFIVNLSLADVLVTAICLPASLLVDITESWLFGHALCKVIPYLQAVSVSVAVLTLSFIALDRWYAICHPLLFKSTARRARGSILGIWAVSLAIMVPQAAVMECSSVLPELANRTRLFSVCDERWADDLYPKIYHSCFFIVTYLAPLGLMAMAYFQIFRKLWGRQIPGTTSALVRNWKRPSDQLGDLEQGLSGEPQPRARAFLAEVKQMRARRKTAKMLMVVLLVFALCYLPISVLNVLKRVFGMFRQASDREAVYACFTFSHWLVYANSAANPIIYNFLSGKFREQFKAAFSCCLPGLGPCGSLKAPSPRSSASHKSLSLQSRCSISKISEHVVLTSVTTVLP
OX1R antag-2 = human HCRTR1 antagonism | O43613 | CHO/OX1R cells, Fluo-8 calcium fluorescence, orexin A | inhibition, % at 5 µM | 330,000 compounds, 0.43% hits | AID 434989;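 active = inhibition above its plate's threshold, mean inhibition of all tested compounds on the plate plus 3 SD, cut at about 37% in these data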;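 note: 0% = orexin A challenge wells and 100% = SB-334867-A antagonist wells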
CHO parental Ca = counter-screen: ATP calcium response change in parental CHO cells; parental CHO-K1, ATP-induced calcium, Fluo-8 fluorescence; inhibition, % at 5.6 µM; 330,000 compounds, 0.63% hits;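 active = inhibition above that plate's mean sample inhibition plus 3 SD, cut at about 26% in these data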;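 note: 0% = ATP-challenged DMSO wells and 100% = DMSO wells without ATP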
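Test system: parental CHO cells; detection: calcium-sensitive Fluo-8 fluorescence; evaluation: percent inhibition of calcium signal; also added: ATP as calcium-mobilizing challenge; repeats: one well per compound; control set: ATP-challenged DMSO wells low, unchallenged DMSO wells high; compound: single nominal dose of 5.6 µM per compound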
TAAR1 agonist = agonists of human TAAR1; 360,000 compounds, 0.99% hits; activation, % at 3 µM; Q96RJ0; AID 624467; CHO RD-HGA16 TAAR1, Fluo-8 calcium fluorescence; vehicle wells 0%, saturating PEA agonist 100%;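 active = activation above the mean activation of all test compounds in the run plus 3 SD, cut at about 38% in these data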
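test system = CHO RD-HGA16 cells carrying human TAAR1 plus Gα16 | schedule = 17-24 h seeding, 75 min 37 °C dye, 30 min RT | compound dosing = 3 µM single concentration | control set = DMSO and PEA EC100 | replicates = n 1 | signal = Fluo-8 fluorescence, 5 s baseline then 140 s kinetic read | measure = percent activation vs PEA EC100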
GalR3 antagonist = human GalR3 antagonism. 360,000 compounds, 0.44% hits. HEK293 GalR3-CNG cAMP membrane potential fluorescence; galR3 body fused to GalR1 C-terminus. inhibition, % at 3 µM;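 active = inhibition above the screen-wide average plus 3 SD, cut at about 13% in these data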;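 note: forskolin and galanin both at EC90 stimulate the cells; cAMP rise reported by CNG channel membrane potential dye signal; 0% = forskolin plus galanin with DMSO and 100% = forskolin alone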
Target sequence (O60755 1-299 limits assumed): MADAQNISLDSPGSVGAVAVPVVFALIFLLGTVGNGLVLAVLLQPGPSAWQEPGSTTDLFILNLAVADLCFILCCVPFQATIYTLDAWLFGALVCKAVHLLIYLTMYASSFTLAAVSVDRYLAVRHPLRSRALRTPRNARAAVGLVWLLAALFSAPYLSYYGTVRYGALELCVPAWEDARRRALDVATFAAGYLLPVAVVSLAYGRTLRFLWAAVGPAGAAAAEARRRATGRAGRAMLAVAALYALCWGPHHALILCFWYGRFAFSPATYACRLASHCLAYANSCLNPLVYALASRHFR
TAAR1 antag = human TAAR1 antagonism | Q96RJ0 | CHO RD-HGA16 TAAR1, Fluo-8 calcium fluorescence, antagonist | inhibition, % at 3 µM | 360,000 compounds, 1.5% hits;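 active = inhibition above a per-plate cutoff, the mean inhibition of test compounds on that plate plus 3 SD, cut at about 49% in these data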;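 note: 0% = DMSO plus EC80 beta-PEA response and 100% = DMSO alone without agonist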
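Assay system: CHO-derived RD-HGA16 cells stably expressing human TAAR1 plus Gα16. Timing: 140 s kinetic read after compound, 140 s after agonist. Technique: kinetic Fluo-8 calcium fluorescence measurement. Measure: % inhibition of agonist calcium response.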
nonsel antag count = nonselective antagonism, TAAR1 counter-screen. 2,400 compounds, 77% hits. inhibition, % at 3 µM. counterscreen cell line, calcium fluorescence, antagonist mode. shares compounds with TAAR1 antag; in the data active = inhibition above about 22%;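 note: CHO-Ga16 host cells stimulated with ATP at an EC80 level; 0% = agonist EC80 plus vehicle and 100% = vehicle without agonist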
TAAR1 antag conf = confirmation of human TAAR1 antagonists; shares compounds with TAAR1 antag; TAAR1-expressing cells, fluorescence antagonist read-out; inhibition, % at 3 µM; 2,400 compounds, 40% hits; AID 651785; in the data active = inhibition above about 49%;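 note: CHO-Ga16 host cells challenged with agonist PEA near its EC80; 0% = agonist at EC80 plus vehicle and 100% = vehicle with no agonist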
Ga16 nonsel ag = counter-screen for TAAR1 antagonists: nonselective Ga16 agonists; shares compounds with TAAR1 antag; Ga16-expressing cells, calcium fluorescence, agonist counterscreen; activation, % at 3 µM; 2,400 compounds, 18% hits; AID 651953; in the data active = activation above about 12%;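 note: 0% = vehicle wells and 100% = saturating stimulus response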
TAAR1 ag counter = counter-screen for human TAAR1 antagonists: TAAR1 agonists. activation, % at 3 µM. shares compounds with TAAR1 antag. 2,400 compounds, 2% hits. hTAAR1 cell line, fluorescence activation, agonist mode; in the data active = activation above about 37%;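 note: CHO cells stably expressing TAAR1 with calcium dye readout; 0% = DMSO vehicle and 100% = full agonist response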
* hit, by the source's call.

O=C(c1cccs1)N1C[C@@H](n2cc(-c3ccc(F)cc3)nn2)[C@H](O)C[C@@H]1c1ccccc1 was read as TAAR1 agonist 9, GalR3 antagonist -5 and TAAR1 antag 44.
Screening COc1ccc(-c2ccc(CN3C(CC(C)C)C(=O)N(Cc4cn(CCC5OCCCO5)nn4)CCS3(=O)=O)cc2)cc1OC (configuration not stated) returned TAAR1 agonist 7, GalR3 antagonist 0, TAAR1 antag 57*, nonsel antag count 24*, TAAR1 antag conf 33, Ga16 nonsel ag 7 and TAAR1 ag counter 6.
`CCN=C(NCC)SC1CC(=O)N(c2ccc(OCC)cc2)C1=O` (configuration not stated) gave OX1R antag-1 3, OX1R antag-2 -24, CHO parental Ca -10, TAAR1 agonist 16, GalR3 antagonist 0, TAAR1 antag 86*, nonsel antag count 28*, TAAR1 antag conf 51*, Ga16 nonsel ag 11 and TAAR1 ag counter 11.
`O=C(COC(=O)c1ccccc1)Nc1cc(S(=O)(=O)N2CCCCCC2)ccc1Cl` gave OX1R antag-1 13, OX1R antag-2 -14, CHO parental Ca -5, TAAR1 agonist 2, GalR3 antagonist -3 and TAAR1 antag 17.
Screening CCC(=O)Nc1cccc(NC(=O)CSc2nnnn2Cc2ccccc2)c1 returned OX1R antag-1 24, OX1R antag-2 -29, CHO parental Ca -33, TAAR1 agonist 5, GalR3 antagonist -4 and TAAR1 antag -4.
For COc1cc(C(=O)NN=C2c3ccccc3-c3ccccc32)cc(OC)c1OC the results were TAAR1 agonist 4, GalR3 antagonist -7 and TAAR1 antag 9.
`CCN(CC)C(=O)c1cccc(-c2csc(C(C)(O)c3cccc(F)c3)n2)c1` (configuration not stated) gave TAAR1 agonist 11, GalR3 antagonist -3, TAAR1 antag 80*, nonsel antag count 43*, TAAR1 antag conf 57*, Ga16 nonsel ag 12* and TAAR1 ag counter 11.
`O=C(N[C@H](c1cccc(Br)c1)[C@@H]1CCCC=C1c1ccccc1)C(F)(F)F` gave TAAR1 agonist 0, GalR3 antagonist -8 and TAAR1 antag 12.
`CCn1c(CNC(=O)COc2ccc(C(C)C)cc2)nnc1SCC(=O)Nc1ccccc1` gave OX1R antag-1 14, OX1R antag-2 -16, CHO parental Ca -24, TAAR1 agonist 1, GalR3 antagonist -1 and TAAR1 antag -6.
For COc1ccc([C@@H]2CC(=O)[C@@H]3CN(S(=O)(=O)c4ccc(C)cc4)[C@H](c4cccc(Cl)c4)C[C@@H]3N2S(=O)(=O)c2ccccc2)cc1 the results were TAAR1 agonist 3, GalR3 antagonist -8 and TAAR1 antag -7.
COC(=O)[C@H](CCSC)NC(=O)NCc1cccs1 was read as OX1R antag-1 8, OX1R antag-2 7, CHO parental Ca -7, TAAR1 agonist 12, GalR3 antagonist -7, TAAR1 antag 107*, nonsel antag count -5, TAAR1 antag conf 0, Ga16 nonsel ag 0 and TAAR1 ag counter -2.
Screening CCc1nc2ccccc2c(C(=O)OCC(=O)C(C)(C)C)c1C returned OX1R antag-1 35, OX1R antag-2 -29, CHO parental Ca -35, TAAR1 agonist 5, GalR3 antagonist -5 and TAAR1 antag 7.
`CCc1nc(Nc2ccc3c(c2)OCCO3)c2oc3ccccc3c2n1` gave OX1R antag-1 14, OX1R antag-2 -46, CHO parental Ca -29, TAAR1 agonist 10, GalR3 antagonist -7 and TAAR1 antag 29.
Screening Cc1[nH]c2ccccc2c1C(=O)COC(=O)Cn1c(C(F)(F)F)nc2ccccc21 returned OX1R antag-1 22, OX1R antag-2 -7, CHO parental Ca -12, TAAR1 agonist 15, GalR3 antagonist -3, TAAR1 antag 64*, nonsel antag count 37*, TAAR1 antag conf 54*, Ga16 nonsel ag 13* and TAAR1 ag counter 24.
`CC(C)(C)NC(=O)c1cccc(NC(=O)c2ccc3c(c2)C(=O)N(C(C)(C)C)C3=O)c1` gave OX1R antag-1 5, OX1R antag-2 -8, CHO parental Ca 17, TAAR1 agonist 21, GalR3 antagonist -9, TAAR1 antag 85*, nonsel antag count 38*, TAAR1 antag conf 65*, Ga16 nonsel ag 13* and TAAR1 ag counter 11.
Screening COc1ccc(NC(=O)Nc2cccc3ccccc23)c(OC)c1 returned OX1R antag-1 30, OX1R antag-2 -10, CHO parental Ca -7, TAAR1 agonist 24, GalR3 antagonist -1, TAAR1 antag 59*, nonsel antag count 18, TAAR1 antag conf 42, Ga16 nonsel ag 3 and TAAR1 ag counter 4.
CCCCCCCN1C(Nc2ccccc2)=NC[C@@H]1CC(C)C was read as OX1R antag-1 20, OX1R antag-2 -18, CHO parental Ca -14, TAAR1 agonist 36, GalR3 antagonist -11 and TAAR1 antag 4.
For Cc1cccnc1NC(=O)CSc1nnc(CNC(=O)c2cccc([N+](=O)[O-])c2)n1C the results were OX1R antag-1 34, OX1R antag-2 -20, CHO parental Ca -9, TAAR1 agonist 0, GalR3 antagonist -5 and TAAR1 antag 2.
`CN(C1CCCCC1)S(=O)(=O)c1ccc(NC(=O)c2ccc(Br)o2)cc1` gave OX1R antag-1 37, OX1R antag-2 -7, CHO parental Ca -24, TAAR1 agonist 15, GalR3 antagonist 1, TAAR1 antag 63*, nonsel antag count 23*, TAAR1 antag conf 44, Ga16 nonsel ag 7 and TAAR1 ag counter 10.
Screening CC1CCc2c(sc3nc(C4CC4)nc(N4CCN(C(=O)c5ccco5)CC4)c23)C1 (configuration not stated) returned OX1R antag-1 17, OX1R antag-2 -18, CHO parental Ca -17, TAAR1 agonist 17, GalR3 antagonist -3, TAAR1 antag 58*, nonsel antag count 16, TAAR1 antag conf 7, Ga16 nonsel ag -1 and TAAR1 ag counter 3.
